Source: ChEMBL document CHEMBL3769316, “Discovery of novel heteroarylmethylcarbamodithioates as potent anticancer agents: Synthesis, structure-activity relationship analysis and biological evaluation” (Eur J Med Chem, 2016)
The source made the active and inactive calls. The rule behind the calls is not given here.

Assays:
PC-3 [1] = assay: Induction of mitotic arrest in human PC3 cells assessed as increase in supernumerary centrosome formation at 2 uM after 6 hrs using DAPI staining by immunofluorescence-based laser scanning confocal microscopy; format: functional, cell-based
Summary of the method: (§1)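 PC-3 cells on confocal dishes were exposed 6 h to compound (2 µM) or taxol (40 nM), then fixed in 4% paraformaldehyde overnight at 4 °C and blocked. They were stained overnight at 4 °C with anti-β-tubulin and anti-γ-tubulin (1:100 each), then 1 h with Alexa Fluor 488/647 secondaries, and co-stained for DNA. Spindles and centrosomes were imaged by confocal microscopy.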

PC-3 [2] = assay: Induction of apoptosis in human PC3 cells assessed as increase in early apoptotic cells after 48 hrs by annexin V-FITC/propidium iodide staining-based flow cytometry; format: functional, cell-based
Summary of the method: (§2)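 After 48 h exposure to graded concentrations, both floating and adherent cells were collected into binding buffer. They were stained with Annexin V-FITC plus PI for 15 min in the dark and analysed immediately by flow cytometry. Annexin V+/PI− cells were counted as early apoptotic and Annexin V+/PI+ cells as late apoptotic.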

Bel-7402 [3] = assay: Induction of cell cycle arrest in human Bel7402 cells assessed as accumulation at G2/M phase at 2 uM after 24 hrs by propidium iodide staining-based flow cytometry (reference value: 16%); format: functional
PC-3 [4] = assay: Induction of cell cycle arrest in human PC3 cells assessed as accumulation at G2/M phase at 2 uM after 24 hrs by propidium iodide staining-based flow cytometry (reference value: 19.9%); format: functional
[5] = Cytotoxicity against human LO2 cells after 72 hrs by alamar blue assay; format: cell-based; conditions: L02, 72 h
Summary of the method: (§3)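 Cells seeded and cultured overnight, then exposed to compound at varying concentrations for 72 h. Cells were then incubated 2-4 h in medium containing 10% Alamar blue, and fluorescence was read at ex 530/em 590 nm. Dose-response curves used at least five concentrations, and IC50 (50% growth inhibition) was taken from these curves. Culture was at 37 °C.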

Bel-7402 [6] = assay: Induction of cell cycle arrest in human Bel7402 cells assessed as accumulation at G0/G1 phase at 2 uM after 24 hrs by propidium iodide staining-based flow cytometry (reference value: 36.76%); format: functional
MDA-MB-468 = assay: Cytotoxicity against human MDA-MB-468 cells after 72 hrs by alamar blue assay; format: functional, cell-based; conditions: MDA-MB-468, 72 h; summary of the method: as §3
[7] = Cytotoxicity against HEK293T cells after 72 hrs by alamar blue assay; format: cell-based; conditions: Homo sapiens, HEK-293T
PC-3 [8] = assay: Induction of mitotic arrest in human PC3 cells assessed as increase in MPM-2 level at 0.5 to 4 uM after 24 hrs by Western blot method; format: functional, cell-based
Summary of the method: (§4)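 PC-3 cells were treated 24 h with compound (0.5-4 µM) or taxol (40 nM) as positive control, then lysed in RIPA with PMSF and protease inhibitors. Lysates were run on SDS-PAGE and transferred to PVDF, which was blocked with 5% milk for 1 h. Membranes were probed overnight at 4 °C for MPM-2 (1:1000), phospho-H3 (1:600) or β-actin (1:1000), followed by HRP secondary and chemiluminescence.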

PC-3 [9] = assay: Induction of cell cycle arrest in human PC3 cells assessed as accumulation at G0/G1 phase at 2 uM after 24 hrs by propidium iodide staining-based flow cytometry (reference value: 42.23%); format: functional
Bel-7402 [10] = assay: Induction of cell cycle arrest in human Bel7402 cells assessed as accumulation at S phase at 2 uM after 24 hrs by propidium iodide staining-based flow cytometry (reference value: 47.24%); format: functional
[11] = Cytotoxicity against human HCT8 cells after 72 hrs by alamar blue assay; format: functional, cell-based; conditions: HCT-8, 72 h; summary of the method: as §3
[12] = Cytotoxicity against human PC3 cells after 72 hrs by alamar blue assay; format: functional, cell-based; conditions: PC-3, 72 h
Summary of the method: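 PC-3 cells were grown at 37 °C, 5% CO₂ in F-12K with 10% FBS, penicillin and streptomycin. They were seeded overnight and treated with at least five concentrations for 72 h. Alamar blue (10% in medium) was added for 2-4 h, and fluorescence was read at 530/590 nm. IC50 was taken from the dose-response curves.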

[13] = Cytotoxicity against human SW620 cells after 72 hrs by alamar blue assay; format: functional, cell-based; conditions: SW-620, 72 h
Summary of the method: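 SW620 cells were kept at 37 °C in 100% air in Leibovitz's L-15 with 10% FBS, penicillin and streptomycin. After overnight seeding, cells were given at least five concentrations for 72 h. Cells were then incubated 2-4 h with 10% Alamar blue, and fluorescence was read at ex 530/em 590 nm. IC50 was interpolated from the dose-response curves.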

PC-3 [14] = assay: Induction of mitotic arrest in human PC3 cells assessed as increase in multipolar spindle formation at 2 uM after 6 hrs using DAPI staining by immunofluorescence-based laser scanning confocal microscopy; format: functional, cell-based; summary of the method: as §1
[15] = Cytotoxicity against human HCT116 cells after 72 hrs by alamar blue assay; format: functional, cell-based; conditions: HCT-116, 72 h; summary of the method: as §3
NCI-H460 = assay: Cytotoxicity against human NCI-H460 cells after 72 hrs by alamar blue assay; format: functional, cell-based; conditions: NCI-H460, 72 h; summary of the method: as §3
PC-3 [16] = assay: Induction of apoptosis in human PC3 cells assessed as increase in late apoptotic cells after 48 hrs by annexin V-FITC/propidium iodide staining-based flow cytometry; format: functional, cell-based; summary of the method: as §2
[17] = Cytotoxicity against human COLO205 cells after 72 hrs by alamar blue assay; format: functional, cell-based; conditions: COLO 205, 72 h; summary of the method: as §3
NCI-H522 = assay: Cytotoxicity against human NCI-H522 cells after 72 hrs by alamar blue assay; format: functional, cell-based; conditions: NCI-H522, 72 h; summary of the method: as §3
[18] = Cytotoxicity against human Bel7402 cells after 72 hrs by alamar blue assay; format: functional, cell-based; conditions: Bel-7402, 72 h; summary of the method: as §3
Bel-7402 [19] = assay: Induction of apoptosis in human Bel7402 cells assessed as increase in late apoptotic cells after 48 hrs by annexin V-FITC/propidium iodide staining-based flow cytometry; format: functional, cell-based; summary of the method: as §2
PC-3 [20] = assay: Induction of cell cycle arrest in human PC3 cells assessed as accumulation at S phase at 2 uM after 24 hrs by propidium iodide staining-based flow cytometry (reference value: 37.86%); format: functional
PC-3 [21] = assay: Induction of mitotic arrest in human PC3 cells assessed as increase in histone H3 phosphorylation at Ser10 at 0.5 to 4 uM after 24 hrs by Western blot method; format: functional, cell-based; summary of the method: as §4
SK-BR-3 = assay: Cytotoxicity against human SK-BR-3 cells after 72 hrs by alamar blue assay; format: functional, cell-based; conditions: SK-BR-3, 72 h; summary of the method: as §3
NCI-H1299 = assay: Cytotoxicity against human NCI-H1299 cells after 72 hrs by alamar blue assay; format: functional, cell-based; conditions: NCI-H1299, 72 h; summary of the method: as §3
PC-3 [22] = assay: Induction of apoptosis in human PC3 cells assessed as chromatin condensation at 0.5 to 2 uM after 48 hrs by Hoechst 33342 staining-based fluorescence microscopy; format: functional, cell-based
Summary of the method: (§5)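 Cells were treated with graded concentrations for 48 h, washed with PBS and fixed in 4% paraformaldehyde for 15 min. They were then stained with Hoechst 33342 (10 µg/ml in PBS) for 10 min at room temperature. Nuclear morphology and chromatin condensation were imaged by fluorescence microscopy under UV illumination.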

[23] = Cytotoxicity against human DU145 cells after 72 hrs by alamar blue assay; format: functional, cell-based; conditions: DU-145, 72 h; summary of the method: as §3
Bel-7402 [24] = assay: Induction of apoptosis in human Bel7402 cells assessed as chromatin condensation at 1 to 4 uM after 48 hrs by Hoechst 33342 staining-based fluorescence microscopy; format: functional, cell-based; summary of the method: as §5
Bel-7402 [25] = assay: Induction of apoptosis in human Bel7402 cells assessed as increase in early apoptotic cells after 48 hrs by annexin V-FITC/propidium iodide staining-based flow cytometry; format: functional, cell-based; summary of the method: as §2

Compound: S=C(NCc1cccnc1)SCCc1nnc(-c2ccccc2)o1
- Activity (PC-3 [1]): Active
- Activity (PC-3 [2]): Dose-dependent effect
- Activity (Bel-7402 [3]): 46.27%
- Activity (PC-3 [4]): 51.1%
- IC50 [5]: 9.67 µM
- Activity (Bel-7402 [6]): 21.42%
- IC50 (MDA-MB-468): 2.77 µM
- IC50 [7]: 14.6 µM
- Activity (PC-3 [8]): Active
- Activity (PC-3 [9]): 22.41%
- Activity (Bel-7402 [10]): 29.9%
- IC50 [11]: 5.98 µM
- IC50 [12]: 0.39 µM
- IC50 [13]: 3.8 µM
- Activity (PC-3 [14]): Active
- IC50 [15]: 8.21 µM
- IC50 (NCI-H460): 6.07 µM
- Activity (PC-3 [16]): Dose-dependent effect
- IC50 [17]: 7.92 µM
- IC50 (NCI-H522): 2.16 µM
- IC50 [18]: 1.23 µM
- Activity (Bel-7402 [19]): Dose-dependent effect
- Activity (PC-3 [20]): 26.46%
- Activity (PC-3 [21]): Active
- IC50 (SK-BR-3): 0.58 µM
- IC50 (NCI-H1299): 1.89 µM
- Activity (PC-3 [22]): Active
- IC50 [23]: 3.34 µM
- Activity (Bel-7402 [24]): Active
- Activity (Bel-7402 [25]): Dose-dependent effect
